Assay results reported in ChEMBL document CHEMBL1154352, “Toll-like receptor 7 selective synthetic oligoribonucleotide agonists: synthesis and structure-activity relationship studies” (J Med Chem, 2009).
Activity calls are given as the source filed them. No cut-off for these calls is given here.

Legend:
[1] = system: PBMC; assay: Immunomodulatory activity in human PBMC assessed as induction of IP10 at 50 ug/ml after 24 hrs; format: functional, cell-based
In short: (§1)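 Human PBMCs plated at 5 × 10^6 cells/mL; compounds dissolved in PBS added at various concentrations, 37 °C for 24 h. Supernatant cytokines/chemokines quantified with human Luminex multiplex kit.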

[2] = organism: Homo sapiens; assay: Immunostimulatory activity in human mDC assessed as induction of IL12 at 100 ug/ml after 24 hrs; format: functional
In short: (§2)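 Human mDCs isolated from PBMCs by CD19+ B-cell depletion then BDCA1 positive selection; plated at 1 × 10^6 cells/mL, compounds in PBS, 37 °C for 24 h; supernatant cytokines by human Luminex multiplex. Representative of four independent experiments.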

[3] = biological target: T1, Toll-like receptor 8 (Homo sapiens) (UniProt Q9NR97); assay: Activation of human TLR8 expressed in HEK293XL assessed as fold induction of NF-kappaB activity at 50 ug/ml after 18 hrs by reporter gene assay relative to control
T1 sequence (whole entry): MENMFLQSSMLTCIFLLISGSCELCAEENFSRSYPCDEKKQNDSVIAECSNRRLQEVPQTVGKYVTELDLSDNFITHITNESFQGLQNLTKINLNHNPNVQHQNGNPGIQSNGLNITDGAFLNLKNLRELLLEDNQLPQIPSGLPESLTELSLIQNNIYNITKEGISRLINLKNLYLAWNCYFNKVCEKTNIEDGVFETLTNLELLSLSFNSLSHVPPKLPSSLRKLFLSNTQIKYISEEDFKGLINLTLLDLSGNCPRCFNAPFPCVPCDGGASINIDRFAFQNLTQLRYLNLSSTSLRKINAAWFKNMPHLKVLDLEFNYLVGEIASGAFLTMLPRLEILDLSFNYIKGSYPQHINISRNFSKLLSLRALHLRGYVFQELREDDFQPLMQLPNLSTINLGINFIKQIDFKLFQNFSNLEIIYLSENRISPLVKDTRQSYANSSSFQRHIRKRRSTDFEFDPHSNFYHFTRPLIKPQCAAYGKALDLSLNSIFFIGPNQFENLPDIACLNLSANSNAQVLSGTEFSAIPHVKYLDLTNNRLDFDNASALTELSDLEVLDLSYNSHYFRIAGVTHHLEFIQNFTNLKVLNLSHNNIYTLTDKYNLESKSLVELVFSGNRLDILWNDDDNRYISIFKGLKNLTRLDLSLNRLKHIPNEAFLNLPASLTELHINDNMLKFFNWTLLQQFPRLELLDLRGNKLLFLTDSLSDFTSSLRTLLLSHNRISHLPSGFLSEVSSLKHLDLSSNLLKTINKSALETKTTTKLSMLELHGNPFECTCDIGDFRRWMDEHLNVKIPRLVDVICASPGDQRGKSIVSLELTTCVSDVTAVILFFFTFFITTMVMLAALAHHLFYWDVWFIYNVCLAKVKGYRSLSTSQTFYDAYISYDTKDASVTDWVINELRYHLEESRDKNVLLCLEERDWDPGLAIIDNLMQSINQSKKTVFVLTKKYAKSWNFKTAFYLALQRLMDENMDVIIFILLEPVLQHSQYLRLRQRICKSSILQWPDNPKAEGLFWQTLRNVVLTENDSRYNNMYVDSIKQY
In short: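 HEK293 cells stably expressing human TLR7 or TLR8, transiently transfected with SEAP reporter plasmid; medium replaced, SIMRA compounds added, 18 h incubation. Supernatant SEAP measured by QuantiBlue; expressed as fold increase in NF-κB activity over PBS control. Tabulated data at 50 μg/mL, representative of three independent experiments.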

[4] = system: PBMC; assay: Immunomodulatory activity in human PBMC assessed as induction of MIP1alpha at 50 ug/ml after 24 hrs; format: functional, cell-based; in short: as §1
[5] = system: PBMC; assay: Immunomodulatory activity in human PBMC assessed as induction of MIP1beta at 50 ug/ml after 24 hrs; format: functional, cell-based; in short: as §1
[6] = system: PBMC; assay: Immunomodulatory activity in human PBMC assessed as induction of IL12 at 50 ug/ml after 24 hrs; format: functional, cell-based; in short: as §1
[7] = organism: Homo sapiens; assay: Immunostimulatory activity in human pDC assessed as induction of IP10 at 100 ug/ml after 24 hrs; format: functional
In short: (§3)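 Human pDCs plated at 1 × 10^6 cells/mL; compounds in PBS added, 37 °C for 24 h; supernatant cytokines/chemokines by human Luminex multiplex kit.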

[8] = organism: Homo sapiens; assay: Immunostimulatory activity in human pDC assessed as induction of IFNalpha at 100 ug/ml after 24 hrs; format: functional; in short: as §3
[9] = system: PBMC; assay: Immunomodulatory activity in human PBMC assessed as induction of IL6 at 50 ug/ml after 24 hrs; format: functional, cell-based; in short: as §1
[10] = organism: Homo sapiens; assay: Immunostimulatory activity in human mDC assessed as induction of IFNalpha at 100 ug/ml after 24 hrs; format: functional; in short: as §2
[11] = Metabolic stability in human serum assessed as full length product remaining after 10 mins by HPLC; format: ADME, cell-free; details: read-out: Stability
In short: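 About 0.5 A260 units compound in 1% human serum in PBS, 37 °C; aliquot taken at 10 min, analysed by anion-exchange HPLC for percent intact full-length product.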

[12] = organism: Homo sapiens; assay: Immunostimulatory activity in human pDC assessed as induction of IL6 at 100 ug/ml after 24 hrs; format: functional; in short: as §3
[13] = system: PBMC; assay: Immunomodulatory activity in human PBMC assessed as induction of MCP1 at 50 ug/ml after 24 hrs; format: functional, cell-based; in short: as §1
[14] = system: Mus musculus; assay: Immunomodulatory activity in C57BL/6 mouse assessed as induction of IL12 release at 25 mg/kg, sc after 2 hrs by ELISA; format: functional, organism-based; set-up: dose 25 mg/kg
In short: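 Female C57BL/6 wild-type mice, 5–8 weeks old, n=3; compounds given subcutaneously at 10 or 25 mg/kg. Retro-orbital blood at 2 h; serum cytokines by mouse Luminex multiplex or IL-12 ELISA.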

[15] = organism: Homo sapiens; assay: Immunostimulatory activity in human mDC assessed as induction of IP10 at 100 ug/ml after 24 hrs; format: functional; in short: as §2
[16] = organism: Homo sapiens; assay: Immunostimulatory activity in human mDC assessed as induction of TNFalpha at 100 ug/ml after 24 hrs; format: functional; in short: as §2
[17] = organism: Homo sapiens; assay: Immunostimulatory activity in human mDC assessed as induction of IL6 at 100 ug/ml after 24 hrs; format: functional; in short: as §2
[18] = system: PBMC; assay: Immunomodulatory activity in human PBMC assessed as induction of IL1-beta at 50 ug/ml after 24 hrs; format: functional, cell-based; in short: as §1
[19] = system: PBMC; assay: Immunomodulatory activity in human PBMC assessed as induction of TNFalpha at 50 ug/ml after 24 hrs; format: functional, cell-based; in short: as §1
[20] = system: PBMC; assay: Immunomodulatory activity in human PBMC assessed as induction of IFNalpha at 50 ug/ml after 24 hrs; format: functional, cell-based; in short: as §1

- fold change (FC) [3]: 1.6
- remaining at 10 min [11]: 84%
SMILES: Nc1ccn([C@@H]2O[C@H](CO[C@H]3[C@@H](O)[C@H](n4cnc5c(N)ncnc54)O[C@@H]3COP(=O)(S)O[C@H]3[C@@H](O)[C@H](n4ccc5c(=O)[nH]c(N)nc54)O[C@@H]3COP(=O)(S)O[C@H]3[C@@H](O)[C@H](n4ccc(=O)[nH]c4=O)O[C@@H]3COP(=O)(S)O[C@H]3[C@@H](O)[C@H](n4cnc5c(N)ncnc54)O[C@@H]3COP(=O)(S)O[C@H]3[C@@H](O)[C@H](n4ccc5c(=O)[nH]c(N)nc54)O[C@@H]3COP(=O)(S)O[C@H]3[C@@H](O)[C@H](n4ccc(=O)[nH]c4=O)O[C@@H]3CO)[C@@H](OP(=O)(S)OC[C@H]3O[C@@H](n4ccc5c(=O)[nH]c(N)nc54)[C@H](O)[C@@H]3OP(=O)(S)OC[C@H]3O[C@@H](n4cnc5c(N)ncnc54)[C@H](O)[C@@H]3OP(=O)(S)OC[C@H]3O[C@@H](n4ccc(=O)[nH]c4=O)[C@H](O)[C@@H]3OP(=O)(S)OC[C@H]3O[C@@H](n4ccc(=O)[nH]c4=O)[C@H](O)[C@@H]3OP(=O)(S)OCC(O)COP(=O)(S)O[C@H]3[C@@H](O)[C@H](n4ccc(=O)[nH]c4=O)O[C@@H]3COP(=O)(S)O[C@H]3[C@@H](O)[C@H](n4ccc(=O)[nH]c4=O)O[C@@H]3COP(=O)(S)O[C@H]3[C@@H](O)[C@H](n4cnc5c(N)ncnc54)O[C@@H]3COP(=O)(S)O[C@H]3[C@@H](O)[C@H](n4ccc5c(=O)[nH]c(N)nc54)O[C@@H]3COP(=O)(S)O[C@H]3[C@@H](O)[C@H](n4ccc(N)nc4=O)O[C@@H]3CO[C@H]3[C@@H](O)[C@H](n4cnc5c(N)ncnc54)O[C@@H]3COP(=O)(S)O[C@H]3[C@@H](O)[C@H](n4ccc5c(=O)[nH]c(N)nc54)O[C@@H]3COP(=O)(S)O[C@H]3[C@@H](O)[C@H](n4ccc(=O)[nH]c4=O)O[C@@H]3COP(=O)(S)O[C@H]3[C@@H](O)[C@H](n4cnc5c(N)ncnc54)O[C@@H]3COP(=O)(S)O[C@H]3[C@@H](O)[C@H](n4ccc5c(=O)[nH]c(N)nc54)O[C@@H]3COP(=O)(S)O[C@H]3[C@@H](O)[C@H](n4ccc(=O)[nH]c4=O)O[C@@H]3CO)[C@H]2O)c(=O)n1 (stereo not given in full)
- Activity [1]: 155 pg/mL
- Activity [2]: Active
- Activity [4]: 5790 pg/mL
- Activity [5]: 9960 pg/mL
- Activity [6]: 434 pg/mL
- Activity [7]: Active
- Activity [8]: Active
- Activity [9]: 2760 pg/mL
- Activity [10]: Active
- Activity [12]: Active
- Activity [13]: 56000 pg/mL
- Activity [14]: Active
- Activity [15]: Active
- Activity [16]: Active
- Activity [17]: Active
- Activity [18]: 306 pg/mL
- Activity [19]: 68 pg/mL
- Activity [20]: 131 pg/mL
